Source: ChEMBL document CHEMBL5724801, “EUbOPEN Chemogenomics Library - Multiplex” (2024)
“And” between values parts separate entries of the source, which are not always exact repeats. Equal entries are not always repeated.

tested on: U2OS; assay: Multiplex assay against U2OS; type: toxicity, cell-based; conditions: human, 12 h, 1 µM, compound concentration 1 uM
Outline: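 Imaging took place on a CQ1 microscope at 37°C and 5% CO2 once compound had been added to live cells stained at seeding with Hoechst33342, BioTracker Green Microtubule Cytoskeleton Dye, MitoTracker Red and Annexin V Alexa Fluor 680. CellPathfinder machine-learning gating classed cells as Hoechst high-intensity objects or normal cells, classed normal cells as having healthy, pyknosed or fragmented nuclei, and classed pyknosed cells as mitotic or apoptotic. Tubulin, mitochondrial-mass and membrane-permeability phenotypes are per cents of the healthy-nucleus cells.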

Structure (SMILES) | Population Apoptotic (%) | Population Fragmented Nuclei (%) | Population Healthy Nuclei (%) | Population Hoechst High Intensity Objects (%) | Population Membrane Permeable-Phenotype (%) | Population Mitochondria Different-Phenotype (%) | Population Mitotic Cells (%) | Population Normal (%) | Population Pyknosed Nuclei (%) | Population Tubulin-Different-Phenotype (%)
Cl.NCCc1ccc(O)c(O)c1 [DOPAMINE HYDROCHLORIDE] | 100% and 83% | 23% and 15% | 67% and 72% | 3% and 1% | 5% and 8% | 1% and 2% | 0% and 16% | 96% and 98% | 9% and 11% | 2% and 5%
Cc1cc(O)c(-c2ccc([C@@H](C)CN(C)C)cc2)c2c1[nH]c(=O)c1sccc12 | 70% [middle of 4 runs] | – | 48% and 63% and 56.09% and 62.5% | 4% and 2% and 0.32% and 0% | – | – | – | 95% and 97% and 99.68% and 100% | – | 12% and 14% and 4% and 6.67%

same assay, conditions: human, 12 h, 1 µM, compound concentration 1 uM

Structure (SMILES) | Total Cell Count
Cl.NCCc1ccc(O)c(O)c1 [DOPAMINE HYDROCHLORIDE] | 237 and 104

same assay, conditions: human, 12 h, 10 µM, compound concentration 10 uM

Structure (SMILES) | Population Apoptotic (%) | Population Fragmented Nuclei (%) | Population Healthy Nuclei (%) | Population Hoechst High Intensity Objects (%) | Population Membrane Permeable-Phenotype (%) | Population Mitochondria Different-Phenotype (%) | Population Mitotic Cells (%) | Population Normal (%) | Population Pyknosed Nuclei (%) | Population Tubulin-Different-Phenotype (%)
Cl.NCCc1ccc(O)c(O)c1 [DOPAMINE HYDROCHLORIDE] | 80% and 75% | 21% and 18% | 65% and 76% | 3% and 0% | 2% and 4% | 1 | 20% and 25% | 96% and 100% | 12% and 4% | 1%
Cc1cc(O)c(-c2ccc([C@@H](C)CN(C)C)cc2)c2c1[nH]c(=O)c1sccc12 | 64% and 69% and 40.85% and 42.19% | – | 50% and 56% and 56.98% and 52.11% | 4% and 8% and 0% | – | – | 35% and 30% and 59.15% and 57.81% | 95% and 91% and 100% | 41.28% [middle of 4 runs] | 72% and 45% and 70.41% and 64.86%

same assay, conditions: human, 12 h, 10 µM, compound concentration 10 uM

Structure (SMILES) | Total Cell Count
Cl.NCCc1ccc(O)c(O)c1 [DOPAMINE HYDROCHLORIDE] | 204 and 95

same assay, conditions: human, 24 h, 1 µM, compound concentration 1 uM

Structure (SMILES) | Population Apoptotic (%) | Population Fragmented Nuclei (%) | Population Healthy Nuclei (%) | Population Hoechst High Intensity Objects (%) | Population Membrane Permeable-Phenotype (%) | Population Mitochondria Different-Phenotype (%) | Population Mitotic Cells (%) | Population Normal (%) | Population Pyknosed Nuclei (%) | Population Tubulin-Different-Phenotype (%)
Cl.NCCc1ccc(O)c(O)c1 [DOPAMINE HYDROCHLORIDE] | 90% and 80% | 18% and 14% | 69% and 77% | 4% and 1% | 7% and 4% | 2% and 1% | 10% and 20% | 95% and 98% | 11% and 7% | 5% and 2%
Cc1cc(O)c(-c2ccc([C@@H](C)CN(C)C)cc2)c2c1[nH]c(=O)c1sccc12 | 92% [middle of 4 runs] | – | 34% [middle of 4 runs] | 8% and 6% and 0.34% and 0% | – | – | – | 91% and 93% and 99.66% and 100% | – | 19% and 12% and 11.11% and 17.07%

same assay, conditions: human, 24 h, 1 µM, compound concentration 1 uM

Structure (SMILES) | Total Cell Count
Cl.NCCc1ccc(O)c(O)c1 [DOPAMINE HYDROCHLORIDE] | 263 and 132

same assay, conditions: human, 24 h, 10 µM, compound concentration 10 uM

Structure (SMILES) | Population Apoptotic (%) | Population Fragmented Nuclei (%) | Population Healthy Nuclei (%) | Population Hoechst High Intensity Objects (%) | Population Membrane Permeable-Phenotype (%) | Population Mitochondria Different-Phenotype (%) | Population Mitotic Cells (%) | Population Normal (%) | Population Pyknosed Nuclei (%) | Population Tubulin-Different-Phenotype (%)
Cl.NCCc1ccc(O)c(O)c1 [DOPAMINE HYDROCHLORIDE] | 92% and 87% | 18% and 15% | 70% and 77% | 2% and 0% | 4% and 1% | 0% | 8% and 12% | 97% and 99% | 10% and 7% | 1%
Cc1cc(O)c(-c2ccc([C@@H](C)CN(C)C)cc2)c2c1[nH]c(=O)c1sccc12 | 81% and 82% and 58.37% and 68.63% | – | 31% [middle of 4 runs] | 9% [middle of 4 runs] | 16% [middle of 4 runs] | 70% [middle of 4 runs] | 31.37% [middle of 4 runs] | 90% and 87% and 99.35% and 100% | 67.86% [middle of 4 runs] | 64.47% [middle of 4 runs]

same assay, conditions: human, 24 h, 10 µM, compound concentration 10 uM

Structure (SMILES) | Total Cell Count
Cl.NCCc1ccc(O)c(O)c1 [DOPAMINE HYDROCHLORIDE] | 245 and 111
Cc1cc(O)c(-c2ccc([C@@H](C)CN(C)C)cc2)c2c1[nH]c(=O)c1sccc12 | 210 [middle of 4 runs]

same assay, conditions: human, 48 h, 1 µM, compound concentration 1 uM

Structure (SMILES) | Population Apoptotic (%) | Population Fragmented Nuclei (%) | Population Healthy Nuclei (%) | Population Hoechst High Intensity Objects (%) | Population Membrane Permeable-Phenotype (%) | Population Mitochondria Different-Phenotype (%) | Population Mitotic Cells (%) | Population Normal (%) | Population Pyknosed Nuclei (%) | Population Tubulin-Different-Phenotype (%)
Cl.NCCc1ccc(O)c(O)c1 [DOPAMINE HYDROCHLORIDE] | 90% and 89% | 17% and 14% | 70% and 73% | 2 | 5% and 7% | 3% and 4% | 9% and 10% | 97% | 11 | 4% and 3%
Cc1cc(O)c(-c2ccc([C@@H](C)CN(C)C)cc2)c2c1[nH]c(=O)c1sccc12 | 96% and 100% and 72.95% and 83.47% | – | 18% [middle of 4 runs] | – | – | – | – | 82% and 84% and 99.63% and 98.84% | – | 25% and 50% and 28.57%

same assay, conditions: human, 48 h, 1 µM, compound concentration 1 uM

Structure (SMILES) | Total Cell Count
Cl.NCCc1ccc(O)c(O)c1 [DOPAMINE HYDROCHLORIDE] | 363 and 172
Cc1cc(O)c(-c2ccc([C@@H](C)CN(C)C)cc2)c2c1[nH]c(=O)c1sccc12 | 250 [middle of 4 runs]

same assay, conditions: human, 48 h, 10 µM, compound concentration 10 uM

Structure (SMILES) | Population Apoptotic (%) | Population Fragmented Nuclei (%) | Population Healthy Nuclei (%) | Population Hoechst High Intensity Objects (%) | Population Membrane Permeable-Phenotype (%) | Population Mitochondria Different-Phenotype (%) | Population Mitotic Cells (%) | Population Normal (%) | Population Pyknosed Nuclei (%) | Population Tubulin-Different-Phenotype (%)
Cl.NCCc1ccc(O)c(O)c1 [DOPAMINE HYDROCHLORIDE] | 85% and 100% | 18% and 14% | 66% and 76% | 2% and 1% | 7% and 2% | 3% and 2% | 14% and 0% | 97% and 98% | 14% and 8% | 5% and 2%
Cc1cc(O)c(-c2ccc([C@@H](C)CN(C)C)cc2)c2c1[nH]c(=O)c1sccc12 | 96% and 100% and 80.93% and 86.67% | – | 17% and 13% and 14.23% and 9.84% | – | – | 45% and 50% and 33.33% | 13.33% [middle of 4 runs] | 79% and 84% and 98.92% and 99.19% | 31% and 78.47% and 86.07% | 64% [middle of 4 runs]

same assay, conditions: human, 48 h, 10 µM, compound concentration 10 uM

Structure (SMILES) | Total Cell Count
Cl.NCCc1ccc(O)c(O)c1 [DOPAMINE HYDROCHLORIDE] | 338 and 179
Cc1cc(O)c(-c2ccc([C@@H](C)CN(C)C)cc2)c2c1[nH]c(=O)c1sccc12 | 220 [middle of 4 runs]
